According to the array DNA melting data of Ke et al. (doi:10.1101/2024.01.08.574731):

Tests used:
[1] = folding enthalpy; higher = less favourable; fluorescence melt of hairpins on a sequencing array, two-state fit; settings: sodium 0.088 M
In short: (§1)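 Library hairpins on a sequenced MiSeq flow cell carried annealed Cy3 and quencher oligos, and their Cy3 fluorescence was imaged in 50 mM Na-HEPES pH 8.0 with 25 mM NaCl, in 2.5 °C steps up to 60 °C. Signals were normalised to Cy3 before quenching and to control constructs. Melting temperature and folding enthalpy were obtained from bootstrapped two-state fits, combined by inverse-variance weighting across four replicates, and the fitted temperatures were then raised by 9.35 °C to match UV melts.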

[2] = melting temperature; fluorescence melt of hairpins on a sequencing array, two-state fit, raised by 9.35 °C to match UV melts; settings: sodium 0.088 M
In short: as §1

Sequence | folding enthalpy [1] [kcal/mol] | Tm [2] [°C]
GCGGTTGCCCGC ((((....)))) | -14.9 | 62
GCGGTTGGAAACAGCTGC ((.(.((....)).).)) | -25.9 | 52.3
GCGGTTGGAAACAGTCGC (((..((....))..))) | -25.3 | 44.2
GCGGTTGGAAACGACCGC (((((.(....).))))) | -48.8 | 62.9
GCGTAAACGAAAGTTCGC (((..(((....)))))) | -33.7 | 48.2
GCGTAACGAAAGTTCGC (((.(((....)))))) | -36.1 | 55.9
GCGTAACGAAAGTTGCGC (((.(((....))).))) | -53 | 63
GCGTAAGAACGC ((((....)))) | -15.8 | 49.5
GCGTAATCGAAAGATCGC (((..(((....)))))) | -25.1 | 45.6
GCGTACAACGC ((((...)))) | -22.4 | 55.6
GCGTACACACGC ((((....)))) | -23.9 | 51.4
GCGTACCCGAAAGGGCGC (((..(((....)))))) | -22.1 | 56.4
GCGTACCGAAAGGTCGC (((.(((....)))))) | -36.5 | 63.5
GCGTACCGACGC ((((....)))) | -22.5 | 50.9
GCGTACGAAAGTAAGCGC ((((((....)))..))) | -30.9 | 56.8
GCGTACGAAAGTAATCGC ((((((....)))..))) | -23.6 | 44.1
GCGTACGAAAGTAGCGC ((((((....))).))) | -31.1 | 68.8
GCGTACGAAAGTATACGC ((((((....)))..))) | -34 | 51.4
GCGTACGAAAGTATCCGC ((((((....)))..))) | -23.5 | 38.6
GCGTACGAAAGTATGCGC ((((((....)))..))) | -37.5 | 58.4
GCGTACGGAAACATACGC (((((.(....).))))) | -33.8 | 46.8
GCGTACTGACGC ((((....)))) | -21.9 | 52.4
GCGTAGCGAAAGCCGCGC (((..((....))..))) | -16.2 | 61.6
GCGTAGCGAAAGCTCGC (((.(((....)))))) | -16.4 | 63.3

Sequence | folding enthalpy [1] [kcal/mol] | Tm [2] [°C]
GCGTAGCGAAAGCTCGGC ((..(((....)))..)) | -7.84 | 39.9
GCGTAGGGAAACTTGCGC (((.(.(....).).))) | -28.5 | 42.3
GCGTAGTCACGC ((((....)))) | -21.2 | 51.5
GCGTATACGAAAGTACGC (((..(((....)))))) | -35.4 | 51.6
GCGTATCCACGC ((((....)))) | -26.4 | 51.7
GCGTATCCGAAAGGACGC (((..(((....)))))) | -27.1 | 50.2
GCGTATCGAAAGATGCGC (((.(((....))).))) | -43.8 | 66.3
GCGTATGGAAACATACAC (.(((((....))))).) | -15.8 | 36.7
GCGTATGTACGC ((((....)))) | -22.4 | 54.8
GCGTATTAACGC ((((....)))) | -22.1 | 53.8
GCGTATTCGAAAGAACGC (((..(((....)))))) | -24.4 | 42.2
GCGTCACGACGC ((((....)))) | -31.7 | 58.6
GCGTCAGCGAAAGCTCGC (((..(((....)))))) | -10.1 | 47.2
GCGTCAGGAAACTGGTGC ((..(((....)))..)) | -27.1 | 41.6
GCGTCCCCGAAAGGGCGC (((..(((....)))))) | -24.3 | 65.2
GCGTCCGAAAGGAGGCGC ((((((....)))..))) | -36.3 | 67.5
GCGTCCGAAAGGATACGC ((((((....)))..))) | -29.2 | 55.5
GCGTCCGAAAGGATCGC ((((((....))).))) | -37.8 | 59.5
GCGTCCGACGC ((((...)))) | -27.1 | 53.9
GCGTCCGGAAACGAACGC ((((.((....)).)))) | -42.8 | 54.7
GCGTCCGGAAACGGGTGC ((..(((....)))..)) | -30.8 | 51.2
GCGTCCTAACGC ((((....)))) | -26.4 | 54.8
GCGTCCTACGC ((((...)))) | -20.2 | 62.5
GCGTCGAAACGC ((((....)))) | -18.4 | 51.3

Sequence | folding enthalpy [1] [kcal/mol] | Tm [2] [°C]
GCGTCGCGAAAGCAAAGC ((.(.((....)).).)) | -21.3 | 62.6
GCGTCGCGAAAGCAATGC ((.(.((....)).).)) | -21.6 | 43.9
GCGTCGCGAAAGCGTTGC ((..(((....)))..)) | -17.9 | 48.6
GCGTCGCGAAAGCTACGC ((((.((....)).)))) | -29.4 | 66.9
GCGTCGGCGAAAGCCCGC (((..(((....)))))) | -17 | 58.7
GCGTCTAACGC ((((...)))) | -20.6 | 53.3
GCGTCTCACGC ((((...)))) | -23.4 | 56.4
GCGTCTCCGAAAGGACGC (((..(((....)))))) | -33.1 | 56.8
GCGTCTCGAAAGAGCCGC (((.(((....))).))) | -42.6 | 56.5
GCGTCTCGAAAGAGCGC (((.(((....)))))) | -31 | 66.8
GCGTCTGGAAACAAACGC ((((.((....)).)))) | -32.2 | 44.5
GCGTCTGGAAACAGATGC ((.((((....)))).)) | -55.5 | 54.6
GCGTCTGTACGC ((((....)))) | -26.2 | 53.3
GCGTGAACGAAAGTTCGC (((..(((....)))))) | -15.3 | 48.6
GCGTGACGAAAGTCTCGC (((.(((....))).))) | -39.4 | 67.7
GCGTGAGGAAACTCACAC (.(((((....))))).) | -13.8 | 42.3
GCGTGAGGAAACTCGCGC (((.(((....))).))) | -43 | 64.8
GCGTGAGGAAACTTACGC ((((.((....)).)))) | -33.8 | 52
GCGTGATCGAAAGATCGC (((..(((....)))))) | -15.6 | 47.5
GCGTGCCCACGC ((((....)))) | -26.6 | 60.2
GCGTGCGAAAGCAGACGC ((((((....)))..))) | -28.1 | 62.7
GCGTGCGAACGC ((((....)))) | -18.2 | 69
GCGTGCGCGAAAGCGCGC (((..(((....)))))) | -6.87 | 65.1
